Results: ChEMBL document CHEMBL3259545, “Novel pyrrolobenzoxaboroles: design, synthesis, and biological evaluation against Trypanosoma brucei” (Eur J Med Chem, 2014)
Values after ≈ are worked out from the molar mass of the structure shown. Active and inactive are the calls of the source. No cut-off for these calls is given here.

Columns and labels:
[1] = test system: Trypanosoma brucei brucei; assay: Antitrypanosomal activity against Trypanosoma brucei brucei 427 after 72 hrs by alamar blue assay; assay type: functional, organism-based; conditions: Trypanosoma brucei, 427, 72 h
Method in brief: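 Bloodstream T. b. brucei 427 kept in log phase in HMI-9 with 10% FBS, 10% Serum Plus and penicillin/streptomycin, subcultured every 2–3 days. Final density 1.0 × 10⁵/mL with 0.4% DMSO, exposed to serially diluted compounds for 72 h at 37 °C, 5% CO₂. Resazurin added for another 2–4 h, fluorescence read at ex 544/em 590 nm. IC50 from sigmoidal fits of triplicate points.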

L929 = assay: Cytotoxicity against mouse L929 cells assessed as cell viability after 72 hrs by alamar blue assay; assay type: cell-based; conditions: L929, 72 h
Method in brief: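 L929 mouse fibroblasts grown in DMEM with 10% FBS and 1% penicillin/streptomycin, kept sub-confluent. Seeded from a 1 × 10⁴/mL suspension, attached overnight, then medium renewed and DMSO-diluted compounds added. Incubated 72 h at 37 °C, 5% CO₂. Resazurin added for another 3–4 h, fluorescence read at ex 544/em 590 nm.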

[2] = test system: Trypanosoma brucei brucei; assay: Trypanocidal activity against bloodstream stage of Trypanosoma brucei brucei infected in acute BALB/c mouse assessed as animal survival rate at 50 mg/kg, ip bid administered for 5 days initiated 24 hrs post infection; assay type: functional; conditions: route intraperitoneal
Method in brief: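 Female BALB/c mice infected i.p. with 600 T. b. brucei 221 bloodstream parasites; from 24 h post-infection, dosed 50 mg/kg i.p. twice daily for 5 days in 5% ethanol/45% sterile deionized water/50% PEG400. Parasitaemia was checked on trypan-blue-stained tail-vein blood smears every other day for 10 days, then weekly; survival was followed to day 30.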

[3] = test system: Trypanosoma brucei brucei; assay: Trypanocidal activity against bloodstream stage of Trypanosoma brucei brucei infected in acute BALB/c mouse assessed as clearance of blood parasite on day 30 at 50 mg/kg, ip bid administered for 5 days initiated 24 hrs post infection; assay type: functional; conditions: route intraperitoneal
Method in brief: (§1)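 Female BALB/c mice infected i.p. with 600 T. b. brucei 221 parasites. Starting 24 h after infection, compounds were given i.p. at 50 mg/kg twice daily for 5 days, in 5% ethanol/45% water/50% PEG400. Untreated mice served as controls. Parasitemia was checked by trypan-blue-stained tail-vein blood smears every other day for ten days, then weekly, with survival followed to day 30.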

[4] = test system: Trypanosoma brucei brucei; assay: Trypanocidal activity against bloodstream stage of Trypanosoma brucei brucei infected in acute BALB/c mouse assessed as extension of animal survival at 50 mg/kg, ip bid administered for 5 days initiated 24 hrs post infection; assay type: functional, organism-based; set-up: dose 50 mg/kg; method in brief: as §1

| SMILES | IC50 [1] | IC50 (L929) | survival at 50 mg/kg [2] | Activity [3] | Activity [4] |
| --- | --- | --- | --- | --- | --- |
| CCNC(=O)c1cccn1-c1ccc2c(c1)B(O)OC2 | 1.85 µg/mL (≈ 6.85 µM) | > 10 µg/mL | – | – | – |
| Cc1cccc(C(=O)c2ccn(-c3ccc4c(c3)B(O)OC4)c2)c1 | 0.09 µg/mL (≈ 0.284 µM) | > 10 µg/mL | – | – | – |
| CCCNC(=O)c1cccn1-c1ccc2c(c1)B(O)OC2 | 3.21 µg/mL (≈ 11.3 µM) | > 10 µg/mL | – | – | – |
| O=C(c1ccn(-c2ccc3c(c2)B(O)OC3)c1)C1CCCCC1 | 0.13 µg/mL (≈ 0.42 µM) | > 10 µg/mL | – | – | – |
| O=C(c1ccccc1)c1ccn(-c2ccccc2)c1 | > 5 µg/mL | > 10 µg/mL | – | – | – |
| O=C(c1ccccc1)c1ccn(-c2ccc3c(c2)C(O)OC3)c1 (centres undefined) | > 5 µg/mL | 8.18 µg/mL (≈ 26.8 µM) | – | – | – |
| O=C(c1ccccc1Cl)c1cccn1-c1ccc2c(c1)B(O)OC2 | 0.7 µg/mL (≈ 2.07 µM) | > 10 µg/mL | – | – | – |
| CCCC(=O)c1ccn(-c2ccc3c(c2)B(O)OC3)c1 | 0.11 µg/mL (≈ 0.409 µM) | > 10 µg/mL | – | – | – |
| O=C(c1ccc(Cl)cc1Cl)c1cccn1-c1ccc2c(c1)B(O)OC2 | 1.43 µg/mL (≈ 3.84 µM) | > 10 µg/mL | – | – | – |
| O=C(NCCc1ccccc1)c1cccn1-c1ccc2c(c1)B(O)OC2 | 0.68 µg/mL (≈ 1.96 µM) | > 10 µg/mL | – | – | – |
| COc1ccc(S(=O)(=O)c2cn(-c3ccc4c(c3)B(O)OC4)c3ccccc23)cc1 | > 5 µg/mL | > 10 µg/mL | – | – | – |
| OB1OCc2ccc(-n3ccc4ccccc43)cc21 | > 5 µg/mL | > 10 µg/mL | – | – | – |
| COc1ccc(C(=O)c2ccn(-c3ccc4c(c3)B(O)OC4)c2)cc1 | 0.11 µg/mL (≈ 0.33 µM) | > 10 µg/mL | – | – | – |
| O=C(c1ccc(F)cc1)c1ccn(-c2ccc3c(c2)B(O)OC3)c1 | 0.16 µg/mL (≈ 0.498 µM) | > 10 µg/mL | – | – | – |
| CC(=O)c1cccn1-c1ccc2c(c1)B(O)OC2 | 0.69 µg/mL (≈ 2.86 µM) | > 10 µg/mL | – | – | – |
| OB1OCc2ccc(-n3cc(Sc4cccc(Cl)c4)c4ccccc43)cc21 | > 5 µg/mL | > 10 µg/mL | – | – | – |
| OB1OCc2ccc(-n3cccc3Sc3ccccc3Cl)cc21 | 2.89 µg/mL (≈ 8.46 µM) | > 10 µg/mL | – | – | – |
| OB1OCc2ccc(-n3ccc(Cc4ccccc4)c3)cc21 | 2.17 µg/mL (≈ 7.5 µM) | > 10 µg/mL | – | – | – |
| COc1cc(C(=O)c2ccn(-c3ccc4c(c3)B(O)OC4)c2)cc(OC)c1OC | 0.16 µg/mL (≈ 0.407 µM) | 1.15 µg/mL (≈ 2.92 µM) | – | – | – |
| O=C(c1ccc(CO)cc1)c1ccn(-c2ccc3c(c2)B(O)OC3)c1 | 0.04 µg/mL (≈ 0.12 µM) | 9.31 µg/mL (≈ 27.9 µM) | – | – | – |
| O=C(c1ccn(-c2ccc3c(c2)B(O)OC3)c1)c1ccc(Cl)cc1Cl | 1.12 µg/mL (≈ 3.01 µM) | > 10 µg/mL | – | – | – |

| SMILES | IC50 [1] | IC50 (L929) | survival at 50 mg/kg [2] | Activity [3] | Activity [4] |
| --- | --- | --- | --- | --- | --- |
| NCCCC(=O)c1ccn(-c2ccc3c(c2)B(O)OC3)c1 | 4.02 µg/mL (≈ 14.1 µM) | > 10 µg/mL | – | – | – |
| OB1OCc2ccc(-n3cc(Sc4ccc(Cl)c(Cl)c4)c4ccccc43)cc21 | > 5 µg/mL | > 10 µg/mL | – | – | – |
| OB1OCc2ccc(-n3cc(Sc4ccc(Cl)cc4)c4ccccc43)cc21 | > 5 µg/mL | > 10 µg/mL | – | – | – |
| OB1OCc2ccc(-n3cc(Sc4ccc(F)cc4)c4ccccc43)cc21 | > 5 µg/mL | > 10 µg/mL | – | – | – |
| O=[N+]([O-])c1ccc(Sc2cn(-c3ccc4c(c3)B(O)OC4)c3ccccc23)cc1 | > 5 µg/mL | > 10 µg/mL | – | – | – |
| O=C(c1ccc(Cl)cc1)c1ccn(-c2ccc3c(c2)B(O)OC3)c1 | 0.21 µg/mL (≈ 0.622 µM) | > 10 µg/mL | – | – | – |
| COc1ccc(Sc2cn(-c3ccc4c(c3)B(O)OC4)c3ccccc23)cc1 | > 5 µg/mL | > 10 µg/mL | – | – | – |
| NCc1ccc(C(=O)c2ccn(-c3ccc4c(c3)B(O)OC4)c2)cc1 | 0.18 µg/mL (≈ 0.542 µM) | > 10 µg/mL | – | – | – |
| Nc1ccc(C(=O)c2ccn(-c3ccc4c(c3)B(O)OC4)c2)cc1 | 0.03 µg/mL (≈ 0.0943 µM) | 3.9 µg/mL (≈ 12.3 µM) | 100% | 100% | – |
| OB1OCc2ccc(-n3cc(Sc4ccccc4O)c4ccccc43)cc21 | > 5 µg/mL | > 10 µg/mL | – | – | – |
| O=C(CCCN1C(=O)c2ccccc2C1=O)c1ccn(-c2ccc3c(c2)B(O)OC3)c1 | 0.72 µg/mL (≈ 1.74 µM) | > 10 µg/mL | – | – | – |
| O=C(c1ccccc1)c1cccn1-c1ccc2c(c1)B(O)OC2 | 0.34 µg/mL (≈ 1.12 µM) | > 10 µg/mL | – | – | – |
| Cc1ccc(C(=O)c2ccn(-c3ccc4c(c3)B(O)OC4)c2)cc1 | 0.08 µg/mL (≈ 0.252 µM) | > 10 µg/mL | – | – | – |
| O=C(c1ccn(-c2ccc3c(c2)B(O)OC3)c1)c1cccs1 | 0.08 µg/mL (≈ 0.259 µM) | > 10 µg/mL | – | – | – |
| Cc1ccc(C(=O)c2ccn(-c3ccc4c(c3)B(O)OC4)c2)s1 | 0.07 µg/mL (≈ 0.217 µM) | > 10 µg/mL | 100% | 100% | – |
| O=C(O)c1cccn1-c1ccc2c(c1)B(O)OC2 | 0.13 µg/mL (≈ 0.535 µM) | > 10 µg/mL | – | – | – |
| O=C(CCc1ccccc1)c1ccn(-c2ccc3c(c2)B(O)OC3)c1 | 0.19 µg/mL (≈ 0.574 µM) | > 10 µg/mL | – | – | – |
| COc1ccc(CNC(=O)c2cccn2-c2ccc3c(c2)B(O)OC3)cc1 | 0.7 µg/mL (≈ 1.93 µM) | > 10 µg/mL | – | – | – |
| CCc1ccc(C(=O)c2ccn(-c3ccc4c(c3)B(O)OC4)c2)cc1 | 0.07 µg/mL (≈ 0.211 µM) | > 10 µg/mL | – | – | Active |
| O=C(c1ccccc1)c1ccn(-c2ccc3c(c2)B(O)OC3)c1 | 0.09 µg/mL (≈ 0.297 µM) | > 10 µg/mL | 100% | 100% | – |
| CCCCCC(=O)c1ccn(-c2ccc3c(c2)B(O)OC3)c1 | 0.09 µg/mL (≈ 0.303 µM) | > 10 µg/mL | – | – | – |

| SMILES | IC50 [1] | IC50 (L929) | survival at 50 mg/kg [2] | Activity [3] | Activity [4] |
| --- | --- | --- | --- | --- | --- |
| O=C(NC1CCCCC1)c1cccn1-c1ccc2c(c1)B(O)OC2 | 2.85 µg/mL (≈ 8.79 µM) | > 10 µg/mL | – | – | – |
| OB1OCc2ccc(-n3cccc3Sc3ccc(Cl)c(Cl)c3)cc21 | > 5 µg/mL | > 10 µg/mL | – | – | – |
| OB1OCc2ccc(-n3cccc3Sc3ccc(Cl)cc3)cc21 | 1.16 µg/mL (≈ 3.4 µM) | > 10 µg/mL | – | – | – |
| COc1ccccc1C(=O)c1ccn(-c2ccc3c(c2)B(O)OC3)c1 | 0.17 µg/mL (≈ 0.51 µM) | > 10 µg/mL | – | – | – |
| Cc1ccsc1C(=O)c1ccn(-c2ccc3c(c2)B(O)OC3)c1 | 0.11 µg/mL (≈ 0.34 µM) | > 10 µg/mL | – | – | – |
| CC(=O)c1ccn(-c2ccc3c(c2)B(O)OC3)c1 | 0.56 µg/mL (≈ 2.32 µM) | > 10 µg/mL | – | – | – |
| CNC(=O)c1cccn1-c1ccc2c(c1)B(O)OC2 | 0.86 µg/mL (≈ 3.36 µM) | > 10 µg/mL | – | – | – |
| Cc1ccccc1C(=O)c1ccn(-c2ccc3c(c2)B(O)OC3)c1 | 0.56 µg/mL (≈ 1.77 µM) | > 10 µg/mL | – | – | – |
| O=C(c1cccc(Cl)c1)c1ccn(-c2ccc3c(c2)B(O)OC3)c1 | 0.35 µg/mL (≈ 1.04 µM) | > 10 µg/mL | – | – | – |
| CC(=O)OCc1ccc(C(=O)c2ccn(-c3ccc4c(c3)B(O)OC4)c2)cc1 | 0.03 µg/mL (≈ 0.08 µM) | 10 µg/mL (≈ 26.7 µM) | – | – | – |
| OB1OCc2ccc(-n3cc(Sc4ccc5ccccc5c4)c4ccccc43)cc21 | > 5 µg/mL | > 10 µg/mL | – | – | – |
| O=C(c1ccc(F)cc1)c1cccn1-c1ccc2c(c1)B(O)OC2 | 0.4 µg/mL (≈ 1.25 µM) | > 10 µg/mL | – | – | – |
| OB1OCc2ccc(-n3cccc3)cc21 | 1.98 µg/mL (≈ 9.95 µM) | > 10 µg/mL | – | – | – |
| O=C(Cc1ccccc1)c1ccn(-c2ccc3c(c2)B(O)OC3)c1 | 0.29 µg/mL (≈ 0.914 µM) | > 10 µg/mL | – | – | – |
| O=C(c1ccn(-c2ccc3c(c2)B(O)OC3)c1)c1ccccc1Cl | 0.28 µg/mL (≈ 0.829 µM) | > 10 µg/mL | – | – | – |
| O=C(c1ccn(-c2ccc3c(c2)B(O)OC3)c1)c1cccc2ccccc12 | 0.4 µg/mL (≈ 1.13 µM) | 5.59 µg/mL (≈ 15.8 µM) | – | – | – |
| COc1ccc([S+]([O-])c2cn(-c3ccc4c(c3)B(O)OC4)c3ccccc23)cc1 (centres undefined) | 1.56 µg/mL (≈ 3.87 µM) | > 10 µg/mL | – | – | – |
| OB1OCc2ccc(-n3cc(Sc4ccc(O)cc4)c4ccccc43)cc21 | > 5 µg/mL | > 10 µg/mL | – | – | – |
| O=C(NCc1ccccc1)c1cccn1-c1ccc2c(c1)B(O)OC2 | 0.8 µg/mL (≈ 2.41 µM) | > 10 µg/mL | – | – | – |
